Test results: ChEMBL document CHEMBL3232996, “Synthesis and biological evaluation of novel (123)I-labeled 4-(4-iodophenyl)butanoyl-L-prolyl-(2S)-pyrrolidines for imaging prolyl oligopeptidase in vivo” (Eur J Med Chem, 2014)

Tests used:
[1] = Plasma protein binding in iv dosed C57Bl/6JRccHsd mouse measured at 20 mins; format: ADME, organism-based; conditions: read-out: PPB (converted)
Procedure, shortened: (§1)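 Male mice given 3.6 MBq tracer i.v. via lateral tail vein; blocking groups got POP inhibitor i.p. (50 µmol/kg, 10 mL/kg, 1% DMSO in 0.9% NaCl) 10 min before. Heparinized cardiac blood on ice, gamma-counted, spun 5 min at 2000 g; plasma counted, precipitated with 1.5 volumes acetonitrile, respun; cell-bound, protein-bound and free fractions expressed as % of blood activity; n = 3.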

Liver = experiment: Biodistribution in C57Bl/6JRccHsd mouse liver at 2.86 +/- 1.26 MBq, iv measured at 80 mins post dose pretreated with 50 umol/kg, ip prolyl oligopeptidase inhibitor KYP-2047 10 mins before compound dosing by SPECT analysis; format: ADME, organism-based; conditions: in vivo
Procedure, shortened: (§2)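 Organs excised at 5, 20, 40, 80 or 160 min and radioactivity gamma-counted as %ID/g (brain also as %ID). Blocking groups received KYP-2047 (50 µmol/kg, 10 mL/kg, 1% DMSO in 0.9% NaCl) i.p. 10 min before tracer. Mean ± SD, n = 2–4 per time point. Blocking compared by two-tailed Student's t test.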

[2] = Drug uptake in iv dosed C57Bl/6JRccHsd mouse blood cells measured at 80 mins; format: ADME, organism-based; conditions: in vivo
Procedure, shortened: (§3)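 Mice got tracer i.v., some after i.p. KYP-2047 (50 µmol/kg) 10 min before. Cardiac blood was collected at 20, 40, 80 or 160 min and spun 5 min at 2000 g into cells and plasma. Plasma was precipitated with acetonitrile and pellet and supernatant were gamma-counted. Activity in cells, protein-bound and free plasma is given as % of total blood activity, n = 3.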

Mus musculus [3] = experiment: Biodistribution in C57Bl/6JRccHsd mouse tongue at 2.86 +/- 1.26 MBq, iv measured at 80 mins by SPECT analysis; format: ADME, organism-based; conditions: in vivo; procedure, shortened: as §2
Brain [4] = experiment: Biodistribution in C57Bl/6JRccHsd mouse brain at 2.86 +/- 1.26 MBq, iv measured at 80 mins by SPECT analysis; format: ADME, organism-based; conditions: in vivo; procedure, shortened: as §2
[5] = Fraction unbound in iv dosed C57Bl/6JRccHsd mouse plasma measured at 40 mins; format: ADME, organism-based; procedure, shortened: as §1
Blood [6] = experiment: Biodistribution in C57Bl/6JRccHsd mouse blood at 2.86 +/- 1.26 MBq, iv measured at 20 mins post dose pretreated with 50 umol/kg, ip prolyl oligopeptidase inhibitor KYP-2047 10 mins before compound dosing by SPECT analysis; format: ADME, organism-based; conditions: in vivo; procedure, shortened: as §2
[7] = Octanol-phosphate buffer partition coefficient, log P of the compound by shake-flask method; format: physicochemical
Procedure, shortened: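 Tracer (700 kBq, in 1% DMSO/0.9% NaCl) shaken 3 min between n-octanol and 0.02 M phosphate buffer pH 7.4; octanol phase split into four tubes, re-extracted with equal buffer 10 min, centrifuged 5 min at 1000 g; log of octanol/buffer cpm per mL ratio, mean ± SD of four replicates.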

Brain [8] = experiment: Biodistribution in C57Bl/6JRccHsd mouse brain at 2.86 +/- 1.26 MBq, iv measured at 80 mins post dose pretreated with 50 umol/kg, ip prolyl oligopeptidase inhibitor KYP-2047 10 mins before compound dosing by SPECT analysis; format: ADME, organism-based; conditions: in vivo; procedure, shortened: as §2
[9] = Plasma protein binding in iv dosed C57Bl/6JRccHsd mouse measured at 160 mins; format: ADME, organism-based; conditions: in vivo; procedure, shortened: as §1
[10] = Biodistribution in C57Bl/6JRccHsd mouse urine at 2.86 +/- 1.26 MBq, iv measured at 80 mins post dose pretreated with 50 umol/kg, ip prolyl oligopeptidase inhibitor KYP-2047 10 mins before compound dosing by SPECT analysis; format: ADME, organism-based; conditions: in vivo; procedure, shortened: as §2
[11] = Plasma protein binding in iv dosed C57Bl/6JRccHsd mouse measured at 160 mins post dose pretreated with 50 umol/kg, ip prolyl oligopeptidase inhibitor KYP-2047 10 mins before compound dosing by SPECT analysis; format: ADME, organism-based; conditions: in vivo; procedure, shortened: as §1
[12] = Fraction unbound in iv dosed C57Bl/6JRccHsd mouse plasma measured at 160 mins; format: ADME, organism-based; procedure, shortened: as §3
Kidney = experiment: Biodistribution in C57Bl/6JRccHsd mouse kidney at 2.86 +/- 1.26 MBq, iv measured at 80 mins post dose pretreated with 50 umol/kg, ip prolyl oligopeptidase inhibitor KYP-2047 10 mins before compound dosing by SPECT analysis; format: ADME, organism-based; conditions: in vivo; procedure, shortened: as §2
[13] = Biodistribution in brain of iv dosed C57BL/6JRccHsd mouse LPS-induced acute neuroinflammation model dosed 24 hrs after LPS challenge and measured at 80 mins post dose; format: ADME, organism-based
Procedure, shortened: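 Male mice under isoflurane got a stereotaxic LPS injection (E. coli 055:B5) into the left striatum, with buprenorphine 0.1 mg/kg s.c. for post-operative pain. The right hemisphere served as intact control. Tracer was given i.v. 24 h later. Left and right hemisphere and whole-brain radioactivity were measured 80 min post injection as %ID/g or %ID, n = 3.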

Blood [14] = experiment: Biodistribution in C57Bl/6JRccHsd mouse blood at 2.86 +/- 1.26 MBq, iv measured at 40 mins post dose pretreated with 50 umol/kg, ip prolyl oligopeptidase inhibitor KYP-2047 10 mins before compound dosing by SPECT analysis; format: ADME, organism-based; conditions: in vivo; procedure, shortened: as §2
Mus musculus [15] = experiment: Biodistribution in C57Bl/6JRccHsd mouse salivary gland at 2.86 +/- 1.26 MBq, iv measured at 80 mins by SPECT analysis; format: ADME, organism-based; conditions: in vivo; procedure, shortened: as §2
Blood [16] = experiment: Biodistribution in C57Bl/6JRccHsd mouse blood at 2.86 +/- 1.26 MBq, iv measured at 20 mins by SPECT analysis; format: ADME, organism-based; conditions: in vivo; procedure, shortened: as §2
Spleen = experiment: Biodistribution in C57Bl/6JRccHsd mouse spleen at 2.86 +/- 1.26 MBq, iv measured at 80 mins post dose pretreated with 50 umol/kg, ip prolyl oligopeptidase inhibitor KYP-2047 10 mins before compound dosing by SPECT analysis; format: ADME, organism-based; conditions: in vivo; procedure, shortened: as §2
Blood [17] = experiment: Biodistribution in C57Bl/6JRccHsd mouse blood at 2.86 +/- 1.26 MBq, iv measured at 160 mins post dose pretreated with 50 umol/kg, ip prolyl oligopeptidase inhibitor KYP-2047 10 mins before compound dosing by SPECT analysis; format: ADME, organism-based; conditions: in vivo; procedure, shortened: as §2
Muscle tissue = experiment: Biodistribution in C57Bl/6JRccHsd mouse muscle at 2.86 +/- 1.26 MBq, iv measured at 80 mins by SPECT analysis; format: ADME, organism-based; conditions: in vivo; procedure, shortened: as §2
[18] = Drug uptake in iv dosed C57Bl/6JRccHsd mouse blood cells measured at 20 mins; format: ADME, organism-based; conditions: in vivo; procedure, shortened: as §3
Mus musculus [19] = experiment: Retention time in C57Bl/6JRccHsd mouse plasma at 3.6 MBq, iv measured at 20 mins by HPLC analysis; format: ADME, organism-based
Procedure, shortened: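 Male mice given 3.6 MBq i.v.; cardiac plasma deproteinized with acetonitrile, supernatant run on C18 radio-HPLC gradient, 0.65 min fractions gamma-counted, activity expressed as cpm/total cpm.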

Mus musculus [20] = experiment: Drug metabolism in C57Bl/6JRccHsd mouse plasma assessed as retention time of radioactive metabolite at 3.6 MBq, iv measured at 20 mins by HPLC analysis; format: ADME, organism-based
Procedure, shortened: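 Male mice received 3.6 MBq tracer via tail vein. Cardiac blood was taken on heparin and centrifuged. Plasma was deproteinized with acetonitrile (1.5× plasma volume) and the supernatant run on reverse-phase C18 gradient HPLC. Fractions of 0.65 min were gamma-counted. Metabolite retention time was read from the 20 min sample.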

fraction unbound at 20 min [1]: 0.98
Drug uptake (Liver): 5.05 % ID/g
Drug uptake [2]: 84%
Drug uptake (Mus musculus [3]): 4.43 % ID/g
Drug uptake (Brain [4]): 0.62 % ID/g
fraction unbound at 40 min [5]: 0.08
Drug uptake (Blood [6]): 10.9 % ID/g
logP [7]: 2.37
Drug uptake (Brain [8]): 0.08 % ID/g
PPB [9]: 1%
Drug uptake [10]: 45.24 % ID/g
PPB [11]: 0%
fraction unbound at 160 min [12]: 0.26
Drug uptake (Kidney): 4.73 % ID/g
tissue uptake at 80 min [13]: 0.6 %ID
Drug uptake (Blood [14]): 4 % ID/g
Drug uptake (Mus musculus [15]): 7.77 % ID/g
Drug uptake (Blood [16]): 8.5 % ID/g
Drug uptake (Spleen): 0.92 % ID/g
Drug uptake (Blood [17]): 1 % ID/g
Drug uptake (Muscle tissue): 2.15 % ID/g
Drug uptake [18]: 95%
Retention_time (Mus musculus [19]): 7.15 min
Retention_time (Mus musculus [20]): 4 min
Structure (SMILES): N#C[C@@H]1CCCN1C(=O)[C@@H]1CCCN1C(=O)CCCc1ccc([123I])cc1
